Measurements as given in ChEMBL document CHEMBL1152946, “6-Amino-2-mercapto-3H-pyrimidin-4-one derivatives as new candidates for the antagonism at the P2Y12 receptors” (Bioorg Med Chem, 2009).

Columns and labels:
[1] = Antiplatelet activity against 10^-6 M ADP-induced human platelet aggregation at 100 uM by light transmission aggregometry; type: functional
Procedure, shortened: (§1)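 Platelet-rich plasma came from healthy volunteers' blood collected in sodium citrate (9:1) and spun at 150g, 21 °C for 10 min. Samples were prewarmed to 37 °C with compound (10^-4 M) or vehicle, then ADP was added (final 10^-5 or 10^-6 M). Shape change and aggregation were followed by light transmission for 3 min. Results are % of vehicle aggregation, mean of at least 2 experiments.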

[2] = Antiplatelet activity against 10^-5 M ADP-induced human platelet aggregation at 100 uM by light transmission aggregometry; type: functional; procedure, shortened: as §1
[3] = molecular target: Adenosine receptor A2a (Homo sapiens) (UniProt P29274); test: Displacement of [3H]ZM241385 from human adenosine A2A receptor expressed in CHO cells at 10 uM; type: cell-based
Sequence of Adenosine receptor A2a (Homo sapiens) (P29274 whole entry): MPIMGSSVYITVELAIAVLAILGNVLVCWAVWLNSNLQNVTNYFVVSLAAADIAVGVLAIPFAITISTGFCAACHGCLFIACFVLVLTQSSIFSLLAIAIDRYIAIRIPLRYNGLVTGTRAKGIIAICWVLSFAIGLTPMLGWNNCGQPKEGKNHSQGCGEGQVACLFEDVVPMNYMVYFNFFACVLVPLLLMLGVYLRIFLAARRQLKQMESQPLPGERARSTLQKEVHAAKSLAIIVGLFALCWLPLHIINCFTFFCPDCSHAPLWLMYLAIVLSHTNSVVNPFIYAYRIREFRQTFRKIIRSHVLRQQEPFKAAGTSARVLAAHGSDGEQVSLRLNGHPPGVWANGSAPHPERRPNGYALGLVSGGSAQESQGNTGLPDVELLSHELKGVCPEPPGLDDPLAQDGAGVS
Procedure, shortened: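 Membranes from CHO cells expressing hA2A (50 µg protein) were incubated with [3H]ZM-241385 1 nM in 50 mM Tris HCl with 10 mM MgCl2, pH 7.4, for 60 min at 4 °C. Non-specific binding was defined with 1 µM ZM-241385. Samples were filtered on GF/B and counted by scintillation. Results are % displacement at the tested concentration, mean ± SEM of four experiments in triplicate.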

[4] = molecular target: T1, Adenosine receptor A1 (Homo sapiens) (UniProt P30542); test: Displacement of [3H]DPCPX from human adenosine A1 receptor expressed in CHO cells at 10 uM; type: cell-based
T1 sequence (whole entry): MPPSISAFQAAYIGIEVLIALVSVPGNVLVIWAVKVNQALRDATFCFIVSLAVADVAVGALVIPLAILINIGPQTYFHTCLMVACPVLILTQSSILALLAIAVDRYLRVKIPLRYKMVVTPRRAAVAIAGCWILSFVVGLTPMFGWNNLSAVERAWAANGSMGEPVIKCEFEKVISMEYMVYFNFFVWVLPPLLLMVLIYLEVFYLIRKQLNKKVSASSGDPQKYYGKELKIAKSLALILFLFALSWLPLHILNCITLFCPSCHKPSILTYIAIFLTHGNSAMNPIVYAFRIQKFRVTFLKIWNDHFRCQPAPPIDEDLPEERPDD
Procedure, shortened: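 Membranes from CHO cells expressing hA1 (50 µg protein) were incubated with [3H]DPCPX 1 nM in 50 mM Tris HCl pH 7.4 for 120 min at 25 °C. Non-specific binding was defined with 10 µM CHA. Bound ligand was separated by GF/B filtration and counted by scintillation. Results are % displacement of specific binding at the bracketed test concentration, mean ± SEM of four experiments in triplicate.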

[5] = molecular target: Adenosine receptor A2b (Homo sapiens) (UniProt P29275); test: Antagonist activity at human adenosine A2b receptor expressed in CHO cells expressed in inhibition of cAMP level; parameters: concentration or dose not given beside the values; conditions: concentration not given here
[6] = molecular target: Adenosine receptor A2b (Homo sapiens) (UniProt P29275); test: Antagonist activity at human adenosine A2b receptor expressed in CHO cells expressed in inhibition of NECA-induced cAMP level; parameters: concentration or dose not given beside the values; conditions: concentration not given here
P2Y purinoceptor 12 = P2Y purinoceptor 12 (Homo sapiens, UniProt Q9H244); test: Antagonist activity at human recombinant P2Y12 receptor expressed in CHO FlpIn cells assessed as reduction n 2-methylthio-ADP mediated inhibition of forskolin-induced cAMP response element-directed luciferase expression by bright-glo assay; type: functional, cell-based
Sequence of P2Y purinoceptor 12 (Q9H244 whole entry): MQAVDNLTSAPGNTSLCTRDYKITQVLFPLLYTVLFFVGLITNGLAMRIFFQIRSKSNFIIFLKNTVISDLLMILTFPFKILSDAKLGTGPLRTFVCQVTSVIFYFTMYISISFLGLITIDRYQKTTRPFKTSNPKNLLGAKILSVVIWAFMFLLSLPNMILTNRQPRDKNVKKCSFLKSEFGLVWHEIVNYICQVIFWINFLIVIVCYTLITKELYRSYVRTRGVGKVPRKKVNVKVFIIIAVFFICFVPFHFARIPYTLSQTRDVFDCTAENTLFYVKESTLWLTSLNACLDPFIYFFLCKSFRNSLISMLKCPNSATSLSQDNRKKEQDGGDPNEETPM
Procedure, shortened: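 CHO FlpIN cells stably expressing human P2Y12 were transiently transfected with a pCRE-luc reporter. After 24 h they were switched to physiological salt solution and exposed to forskolin 1 µM ± 2-methylthio-ADP 10 nM plus varying antagonist concentrations (DMSO vehicle) for 3.5 h at 37 °C. Luminescence was read after lysis with Bright-Glo. Responses are % of 2-methylthio-ADP response with DMSO only; n=4–8.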

[7] = molecular target: T2, Adenosine receptor A3 (Homo sapiens) (UniProt P0DMS8); test: Displacement of [125I]ABMECA from human adenosine A3 receptor expressed in CHO cells at 10 uM
T2 sequence (whole entry): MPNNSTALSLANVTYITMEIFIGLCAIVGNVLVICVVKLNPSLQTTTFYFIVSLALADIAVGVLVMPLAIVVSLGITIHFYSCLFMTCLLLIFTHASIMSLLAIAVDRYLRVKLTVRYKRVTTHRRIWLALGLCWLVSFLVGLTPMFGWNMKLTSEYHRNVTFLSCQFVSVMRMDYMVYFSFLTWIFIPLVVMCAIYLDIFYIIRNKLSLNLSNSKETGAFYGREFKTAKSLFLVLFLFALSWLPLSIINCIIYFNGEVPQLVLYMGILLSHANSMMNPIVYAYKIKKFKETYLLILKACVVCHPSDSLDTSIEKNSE

[8] = molecular target: T2, Adenosine receptor A3 (Homo sapiens); test: Displacement of [3H]ABMECA from human adenosine A3 receptor expressed in CHO cells at 10 uM; type: cell-based; conditions: in the assay text read “[125I]ABMECA” for “[3H]ABMECA”
Procedure, shortened: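 Non-specific binding was defined with 1 µM AB-MECA. Samples were filtered on GF/B and radioactivity was counted. Results are % displacement at the tested concentration, mean ± SEM of four experiments in triplicate.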

Compound | Activity [1] [%] | Activity [2] [%] | Activity [3] [%] | Activity [4] [%] | inhibition [5] [%] | inhibition [6] [%] | IC50 (P2Y purinoceptor 12) [µM] | Activity [7] [%] | Activity [8] [%]
Nc1cc(=O)[nH]c(SCc2ccccc2Cl)n1 | 88 | 101 |  |  |  |  |  |  | 
Nc1cc(OS(=O)(=O)c2ccccc2Cl)nc(SCc2ccccc2Cl)n1 | 92 | 96 |  |  |  |  |  |  | 
CCCCCSc1nc(N)cc(OS(=O)(=O)c2ccc(C)cc2)n1 | 96 | 88 |  |  |  |  |  |  | 
CN(C)c1cccc2c(S(=O)(=O)Oc3cc(N)nc(SCCN)n3)cccc12 | 83 | 99 |  |  |  |  |  |  | 
Cc1ccc(S(=O)(=O)Nc2cc(N)nc(SCCN)n2)cc1 | 91 | 91 |  |  |  |  |  |  | 
Cc1ccc(S(=O)(=O)Oc2cc(N)nc(SCCN)n2)cc1 | 37 | 96 | 18 | 3 | 10 | 7 | 8.08 | 36 | 
Nc1cc(=O)[nH]c(SCCO)n1 | 114 | 99 |  |  |  |  |  |  | 
Cc1ccc(S(=O)(=O)Oc2cc(N)nc(SCc3ccccc3Cl)n2)cc1 | 68 | 100 |  |  |  |  |  |  | 
Cn1c(SCc2ccccc2Cl)nc(N)cc1=O | 61 | 88 |  |  |  |  |  |  | 
Cc1ccc(S(=O)(=O)Oc2cc(N)nc(SCCNC(=O)OC(C)(C)C)n2)cc1 | 75 | 97 |  |  |  |  |  |  | 
O=C(Nc1ccccc1)Nc1cc(=O)[nH]c(SCc2ccccc2Cl)n1 | 91 | 94 |  |  |  |  |  |  | 
CCCCCSc1nc(N)cc(OS(=O)(=O)c2ccccc2Cl)n1 | 58 | 95 | 1 | 4 | 8 | 10 |  | 23 | 
CN(C)c1cccc2c(S(=O)(=O)Oc3cc(N)nc(SCCO)n3)cccc12 | 93 | 100 | 1 | 48 | 7 | 5 |  |  | 47
Nc1cc(OCc2ccccc2Cl)nc(SCc2ccccc2Cl)n1 | 86 | 95 |  |  |  |  |  |  | 
CN(C)c1cccc2c(S(=O)(=O)Oc3cc(N)nc(SCC(F)(F)F)n3)cccc12 | 115 | 104 |  |  |  |  |  |  | 
Cc1ccc(S(=O)(=O)NCCSc2nc(N)cc(=O)[nH]2)cc1 | 51 | 89 | 1 | 6 | 5 | 3 |  |  | 44
CCCCCSc1nc(N)cc(O)n1 | 63 | 100 |  |  |  |  |  |  | 
CN(C)c1cccc2c(S(=O)(=O)Oc3cc(N)nc(SCc4ccccc4Cl)n3)cccc12 | 96 | 101 |  |  |  |  |  |  | 
CSc1nc(N)cc(OS(=O)(=O)c2ccc(C)cc2)n1 | 120 | 96 |  |  |  |  |  |  | 
Nc1cc(=O)[nH]c(SC(c2ccccc2)(c2ccccc2)c2ccccc2)n1 | 81 | 100 |  |  |  |  |  |  | 
Cc1ccc(S(=O)(=O)Oc2cc(N)nc(SCCO)n2)cc1 | 57 | 99 | 1 | 2 | 2 | 4 |  |  | 46
CC(C)(C)OC(=O)NCCSc1nc(N)cc(=O)[nH]1 | 40 | 76 | 7 | 7 | 3 | 8 |  |  | 21
Nc1cc(OS(=O)(=O)c2ccccc2Cl)nc(SCC(F)(F)F)n1 | 97 | 102 |  |  |  |  |  |  | 
Nc1cc(OS(=O)(=O)c2ccccc2Cl)nc(SCCO)n1 | 110 | 100 |  |  |  |  |  |  | 
Cc1ccc(S(=O)(=O)Oc2cc(N)nc(SCC(F)(F)F)n2)cc1 | 105 | 101 |  |  |  |  |  |  | 
O=c1cc(O)nc(SCc2ccccc2Cl)[nH]1 | 97 | 96 |  |  |  |  |  |  | 
